Source: ChEMBL document CHEMBL3797189, “Small Molecule Inhibitors of Cyclophilin D To Protect Mitochondrial Function as a Potential Treatment for Acute Pancreatitis” (J Med Chem, 2016)
Active and inactive are the calls of the source. The rule behind the calls is not given here.

Experiments:
[1] = Cytotoxicity against CD1 mouse pancreatic acinar cells at 1 to 10 uM after 30 mins by propidium iodide staining based confocal microscopic analysis; conditions: pancreatic acinar cell, 0.5 h
Procedure, shortened: (§1)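 As a parallel cytotoxicity control, freshly isolated murine pancreatic acinar cells were exposed to compounds alone, without TLCS, at 0.1, 1.0 and 10 µM or at 1 and 10 µM. Necrotic cell death was scored.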

Pancreatic acinar cell [2] = test: Inhibition of taurolithocholate acid 3-sulfate-induced necrosis in CD1 mouse pancreatic acinar cells at 10 uM after 30 mins by propidium iodide staining based confocal microscopic analysis; assay type: functional
Procedure, shortened: (§2)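 Freshly isolated murine pancreatic acinar cells were exposed to the pancreatitis toxin taurolithocholate acid 3-sulphate (500 µM) with inhibitor at 0.1, 1.0 and 10 µM or at 1 and 10 µM.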

Pancreatic acinar cell [3] = test: Inhibition of taurolithocholate acid 3-sulfate-induced necrosis in CD1 mouse pancreatic acinar cells at 1 uM after 30 mins by propidium iodide staining based confocal microscopic analysis; assay type: functional; procedure, shortened: as §2
Pancreatic acinar cell [4] = test: Inhibition of taurolithocholate acid 3-sulfate-induced necrosis in human pancreatic acinar cells at 10 uM after 30 mins by propidium iodide staining based confocal microscopic analysis; assay type: functional
Pancreatic acinar cell [5] = test: Inhibition of taurolithocholate acid 3-sulfate-induced necrosis in CD1 mouse pancreatic acinar cells at 1 to 10 uM after 30 mins by propidium iodide staining based confocal microscopic analysis; assay type: functional; procedure, shortened: as §2
[6] = Cytotoxicity against CD1 mouse pancreatic acinar cells at 0.1 to 10 uM after 30 mins by propidium iodide staining based confocal microscopic analysis; conditions: pancreatic acinar cell, 0.5 h; procedure, shortened: as §1
Pancreatic acinar cell [7] = test: Inhibition of taurolithocholate acid 3-sulfate-induced change in mitochondrial membrane potential in CD1 mouse pancreatic acinar cells at 0.1 to 10 uM after 30 mins by tetramethyl rhodamine methyl ester dye based fluorescence analysis; assay type: functional, cell membranes
[8] = Cytotoxicity against CD1 mouse pancreatic acinar cells at 10 uM after 30 mins by propidium iodide staining based confocal microscopic analysis; conditions: pancreatic acinar cell, 0.5 h; procedure, shortened: as §1

Compound	Activity [1]	inhibition (Pancreatic acinar cell [2])	inhibition (Pancreatic acinar cell [3])	inhibition (Pancreatic acinar cell [4])	inhibition (Pancreatic acinar cell [5])	Activity [6]	inhibition (Pancreatic acinar cell [7])	Activity [8]
CCOC(=O)[C@H](CCSC)NC(=O)NCc1ccc(N)cc1	Non-toxic	Active	inactive					
CSCC[C@H](NC(=O)NCc1ccc(N)cc1)C(=O)N1CCC[C@H]1c1ccccc1SC				Active	Active	Non-toxic	Active	
Nc1ccc(CNC(=O)NCC(=O)N2CCC[C@@H]2c2ccccc2Br)cc1		Active	inactive					Toxic
